A short description of assay [1]: Antitumor activity against human LXFA 629L cells. It is filed as functional, cell-based.
Assay [2] is described as follows: Antitumor activity against human LXFL 529L cells. The assay is classed as functional, cell-based.
Assay [3] can be described thus: Antitumor activity against human MAXF 401NL cells. It is filed as functional, cell-based.
The nature of assay [4]: Antitumor activity against human MEXF 462NL cells. The assay is classed as functional, cell-based.
Assay [5] can be described thus: Antitumor activity against human RXF 944L cells. It is filed as functional, cell-based.
Assay [6] in a line: Antitumor activity against human UXF 1138L cells. The assay is classed as functional, cell-based.
In assay [7] the test system is Bacillus subtilis. In words: Antimicrobial activity against Bacillus subtilis at 40 ug/plate. It is filed as functional, organism-based. A digest of the protocol:
(§1)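 Agar plate diffusion test. The stated amount of compound is applied per test plate seeded with the named bacterium, alga or fungus. The read-out is the diameter of the growth-inhibition zone, in mm.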

Assay [8] has as its system Streptomyces viridochromogenes. In words: Antimicrobial activity against Streptomyces viridochromogenes Tu 57 at 40 ug/plate. The assay is classed as functional, organism-based. The procedure, abridged:
as §1

Assay [9] deals with Staphylococcus aureus. In words: Antimicrobial activity against Staphylococcus aureus at 40 ug/plate. The assay is classed as functional, organism-based. A digest of the protocol:
as §1

The test system of assay [10] is Escherichia coli. Kind of assay: Antimicrobial activity against Escherichia coli at 40 ug/plate. It is filed as functional, organism-based. The procedure, abridged: as §1
In assay [11] the test system is Chlorella vulgaris. In words: Antimicrobial activity against Chlorella vulgaris at 40 ug/plate. The assay is classed as functional, organism-based. The procedure, abridged:
as §1

In assay [12] the test system is Chlorella sorokiniana. In words: Antimicrobial activity against Chlorella sorokiniana at 40 ug/plate. It is filed as functional, organism-based. The procedure, abridged:
as §1

In assay [13] the test system is Desmodesmus subspicatus. Kind of assay: Antimicrobial activity against Scenedesmus subspicatus at 40 ug/plate. It is filed as functional, organism-based. A digest of the protocol:
as §1

Assay [14] relates to Rhizomucor miehei. In words: Antimicrobial activity against Mucor miehei at 40 ug/plate. It is filed as functional, organism-based. A digest of the protocol: as §1
In assay [15] the test system is Candida albicans. In words: Antimicrobial activity against Candida albicans at 40 ug/plate. The assay is classed as functional, organism-based. A digest of the protocol: as §1
The subject of assay [16] is Encephalomyocarditis virus. In words: Antiviral activity against EMC virus infected in human A549 cells assessed as protection against virus-induced cytopathic effect at 100 ug/ml. It is filed as functional, organism-based.
For assay [17], the system named is Bacillus subtilis. In words: Antimicrobial activity against Bacillus subtilis at 10 ug/plate. The assay is classed as functional. A digest of the protocol:
as §1

In assay [18] the test system is Streptomyces viridochromogenes. In words: Antimicrobial activity against Streptomyces viridochromogenes Tu 57 at 10 ug/plate. The assay is classed as functional. A digest of the protocol: as §1
The test system of assay [19] is Staphylococcus aureus. In words: Antimicrobial activity against Staphylococcus aureus at 10 ug/plate. It is filed as functional. The procedure, abridged: as §1
In assay [20] the test system is Escherichia coli. In words: Antimicrobial activity against Escherichia coli at 10 ug/plate. It is filed as functional. The procedure, abridged:
as §1

Assay [21] has as its system Chlorella vulgaris. In words: Antimicrobial activity against Chlorella vulgaris at 10 ug/plate. The assay is classed as functional. A digest of the protocol: as §1
Assay [22] deals with Chlorella sorokiniana. In words: Antimicrobial activity against Chlorella sorokiniana at 10 ug/plate. The assay is classed as functional. The procedure, abridged:
as §1

Assay [23] has as its system Desmodesmus subspicatus. In words: Antimicrobial activity against Scenedesmus subspicatus at 10 ug/plate. It is filed as functional. A digest of the protocol:
as §1

Assay [24] has as its system Rhizomucor miehei. Kind of assay: Antimicrobial activity against Mucor miehei at 10 ug/plate. It is filed as functional. A digest of the protocol:
as §1

The test system of assay [25] is Candida albicans. Kind of assay: Antimicrobial activity against Candida albicans at 10 ug/plate. It is filed as functional. A digest of the protocol:
as §1

≈ marks a conversion by molar mass, not a printed value. Calls of active or inactive are those of the source. The rule behind the calls is not given here. Some results are limits rather than exact numbers.

With `CCCC[C@@H](C)/C=C(C)/C=C(\C)C(=O)Nc1cc(O)c(/C=C/C=C/C=C/C(=O)NC2=C(O)CCC2=O)c(Cl)c1O` [CHINIKOMYCIN A], the IC50 in assay [1] was over 6 µg/mL; in [2], over 6 µg/mL; in [3], 2.41 µg/mL (≈ 4.23 µM); in [4] it was 4.15 µg/mL (≈ 7.29 µM); in assay [5], 4.02 µg/mL (≈ 7.06 µM); in assay [6], over 6 µg/mL. Also, the outcome (in the assay on Bacillus subtilis [7]; in assay [8]; in the assay on Staphylococcus aureus [9]; with Escherichia coli [10]; in the assay with Chlorella vulgaris [11]; in the assay with Chlorella sorokiniana [12]) was inactive. Moreover, the outcome (in the assay on Desmodesmus subspicatus [13]; in the assay on Rhizomucor miehei [14]; in the assay with Candida albicans [15]; in assay [16]) was inactive.
With `CCCC[C@@H](C)/C=C(C)/C=C(\C)C(=O)NC1=CC(=O)C(/C=C/C=C/C=C/C(=O)NC2=C(O)CCC2=O)=C(Cl)C1=O` [CHINIKOMYCIN B], the IC50 in [1] was over 6 µg/mL; in assay [2], over 6 µg/mL; in [3] it was 3.04 µg/mL (≈ 5.36 µM); in assay [4], over 6 µg/mL; in assay [5], over 6 µg/mL; in assay [6], over 6 µg/mL. Moreover, the result (in the assay with Bacillus subtilis [7]; in assay [8]; in the assay on Staphylococcus aureus [9]; in the assay with Escherichia coli [10]; in the assay with Chlorella vulgaris [11]; with Chlorella sorokiniana [12]) was inactive. Also, the outcome (in the assay with Desmodesmus subspicatus [13]; in the assay with Rhizomucor miehei [14]; in the assay on Candida albicans [15]; in assay [16]) was inactive.
For `CCCC[C@@H](C)/C=C(C)/C=C(\C)C(=O)NC1=C[C@@](O)(/C=C/C=C/C=C/C(=O)NC2=C(O)CCC2=O)[C@@H]2O[C@@H]2C1=O` [MANUMYCIN A], the “inhibition zone (IZ)” value (with Bacillus subtilis [17]; in assay [18]; in the assay on Staphylococcus aureus [19]; in the assay with Escherichia coli [20]; in the assay with Chlorella vulgaris [21]; with Chlorella sorokiniana [22]) was 16 mm throughout. The “inhibition zone (IZ)” value in the assay on Desmodesmus subspicatus [23], with Rhizomucor miehei [24] and in the assay on Candida albicans [25] was 16 mm each time.

The record behind these values is ChEMBL document CHEMBL1158698, “Chinikomycins A and B: isolation, structure elucidation, and biological activity of novel antibiotics from a marine Streptomyces sp. isolate M045” (J Nat Prod, 2005).
